For assay [1], the target named is Tyrosine-protein kinase Fyn (Homo sapiens) (UniProt P06241). Description: Inhibition of human Fyn at 3 uM in presence of 10 uM ATP. Summed up: (§1)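 Selectivity panel run at a single compound concentration of 3 µM with 10 µM ATP. Read-out is % inhibition of each kinase. Values are averages of duplicate experiments.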
For assay [2], the target named is RAF proto-oncogene serine/threonine-protein kinase (Homo sapiens) (UniProt P04049). Put plainly: Inhibition of human c-RAF at 3 uM in presence of 10 uM ATP. Summed up: as §1
For assay [3], the target named is Hepatocyte growth factor receptor (Homo sapiens) (UniProt P08581). Put plainly: Inhibition of human Met at 3 uM in presence of 10 uM ATP. In a few lines:
as §1

Assay [4] deals with Tyrosine-protein kinase receptor UFO (Homo sapiens) (UniProt P30530). Description: Inhibition of human Axl kinase at 3 uM in presence of 10 uM ATP. In a few lines: as §1
The target of assay [5] is Glycogen synthase kinase-3 beta (Homo sapiens) (UniProt P49841). Description: Inhibition of human GSK3-beta at 3 uM in presence of 10 uM ATP. In a few lines: as §1
The species entered for another assay is Rattus norvegicus. Put plainly: Inhibition of rat AMPK at 3 uM in presence of 10 uM ATP. Summed up:
as §1

In assay [6] the target is T1, Cytoplasmic tyrosine-protein kinase BMX (Homo sapiens) (UniProt P51813).
T1 sequence (whole entry): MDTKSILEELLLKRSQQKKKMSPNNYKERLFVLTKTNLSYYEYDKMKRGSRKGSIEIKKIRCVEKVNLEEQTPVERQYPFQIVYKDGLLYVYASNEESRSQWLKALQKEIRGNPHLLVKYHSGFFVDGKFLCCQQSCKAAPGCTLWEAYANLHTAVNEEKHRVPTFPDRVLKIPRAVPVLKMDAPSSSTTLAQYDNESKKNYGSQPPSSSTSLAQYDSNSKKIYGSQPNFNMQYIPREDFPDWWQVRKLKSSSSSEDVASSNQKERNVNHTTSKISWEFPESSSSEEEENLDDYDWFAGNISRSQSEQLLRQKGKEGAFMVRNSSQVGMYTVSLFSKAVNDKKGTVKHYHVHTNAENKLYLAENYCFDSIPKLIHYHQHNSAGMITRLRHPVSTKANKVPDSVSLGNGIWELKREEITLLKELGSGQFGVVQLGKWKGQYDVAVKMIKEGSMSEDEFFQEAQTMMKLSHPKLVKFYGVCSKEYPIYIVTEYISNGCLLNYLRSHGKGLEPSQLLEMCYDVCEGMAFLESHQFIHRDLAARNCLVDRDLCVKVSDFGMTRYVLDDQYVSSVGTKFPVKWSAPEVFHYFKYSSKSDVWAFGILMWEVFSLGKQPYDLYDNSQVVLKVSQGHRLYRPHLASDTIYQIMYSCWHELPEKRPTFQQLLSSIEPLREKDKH
Put plainly: Inhibition of human Bmx kinase at 3 uM in presence of 10 uM ATP. In a few lines: as §1

Assay [7] deals with T2, Serine/threonine-protein kinase D1 (Homo sapiens) (UniProt Q15139).
T2 sequence (whole entry): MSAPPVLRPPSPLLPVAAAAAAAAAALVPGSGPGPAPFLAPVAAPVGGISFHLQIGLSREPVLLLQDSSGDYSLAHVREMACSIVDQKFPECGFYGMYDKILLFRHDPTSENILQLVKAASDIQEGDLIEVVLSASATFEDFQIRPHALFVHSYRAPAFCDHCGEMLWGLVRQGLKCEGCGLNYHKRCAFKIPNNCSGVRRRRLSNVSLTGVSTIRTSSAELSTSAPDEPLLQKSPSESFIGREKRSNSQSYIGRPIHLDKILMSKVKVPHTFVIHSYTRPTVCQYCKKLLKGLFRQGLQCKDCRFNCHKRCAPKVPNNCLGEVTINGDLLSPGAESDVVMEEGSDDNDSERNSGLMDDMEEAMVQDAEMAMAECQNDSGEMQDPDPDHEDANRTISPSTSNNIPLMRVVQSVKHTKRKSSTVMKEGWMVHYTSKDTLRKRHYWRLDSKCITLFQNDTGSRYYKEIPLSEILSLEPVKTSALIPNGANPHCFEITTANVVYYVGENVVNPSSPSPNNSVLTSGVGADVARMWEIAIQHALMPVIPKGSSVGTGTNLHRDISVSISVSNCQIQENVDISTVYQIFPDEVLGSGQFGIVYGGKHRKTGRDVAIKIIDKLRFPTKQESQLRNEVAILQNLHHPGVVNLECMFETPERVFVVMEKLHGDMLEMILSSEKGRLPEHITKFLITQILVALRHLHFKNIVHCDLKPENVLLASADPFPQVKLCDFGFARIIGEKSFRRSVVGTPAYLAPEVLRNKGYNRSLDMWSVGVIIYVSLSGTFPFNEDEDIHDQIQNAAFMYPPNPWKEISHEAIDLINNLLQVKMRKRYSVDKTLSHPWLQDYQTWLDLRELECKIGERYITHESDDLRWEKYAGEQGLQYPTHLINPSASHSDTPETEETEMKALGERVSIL
Put plainly: Inhibition of human PKC mu at 3 uM in presence of 10 uM ATP. In a few lines:
as §1

The target in assay [8] is T3, Serine/threonine-protein kinase Chk1 (Homo sapiens) (UniProt O14757).
T3 sequence (whole entry): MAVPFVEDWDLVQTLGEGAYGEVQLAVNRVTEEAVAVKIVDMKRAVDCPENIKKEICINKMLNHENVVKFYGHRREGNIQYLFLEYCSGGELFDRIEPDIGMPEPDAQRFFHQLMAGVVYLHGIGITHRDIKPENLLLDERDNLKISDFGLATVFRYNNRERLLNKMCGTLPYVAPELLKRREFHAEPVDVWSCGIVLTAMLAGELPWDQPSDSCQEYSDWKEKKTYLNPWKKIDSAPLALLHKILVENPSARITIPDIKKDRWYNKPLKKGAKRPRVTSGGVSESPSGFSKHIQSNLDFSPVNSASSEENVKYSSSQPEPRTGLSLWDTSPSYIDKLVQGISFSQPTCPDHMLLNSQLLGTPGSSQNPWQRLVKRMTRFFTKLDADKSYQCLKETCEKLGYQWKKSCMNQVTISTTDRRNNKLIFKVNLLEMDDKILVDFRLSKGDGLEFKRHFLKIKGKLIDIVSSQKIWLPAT
Put plainly: Inhibition of human CHK1 at 3 uM in presence of 10 uM ATP. Summed up: as §1

This note sets out measurements from ChEMBL document CHEMBL1147807, “Identification of 2-acylaminothiophene-3-carboxamides as potent inhibitors of FLT3” (Bioorg Med Chem Lett, 2006).

Chain of RAF proto-oncogene serine/threonine-protein kinase (Homo sapiens) (P04049 whole entry): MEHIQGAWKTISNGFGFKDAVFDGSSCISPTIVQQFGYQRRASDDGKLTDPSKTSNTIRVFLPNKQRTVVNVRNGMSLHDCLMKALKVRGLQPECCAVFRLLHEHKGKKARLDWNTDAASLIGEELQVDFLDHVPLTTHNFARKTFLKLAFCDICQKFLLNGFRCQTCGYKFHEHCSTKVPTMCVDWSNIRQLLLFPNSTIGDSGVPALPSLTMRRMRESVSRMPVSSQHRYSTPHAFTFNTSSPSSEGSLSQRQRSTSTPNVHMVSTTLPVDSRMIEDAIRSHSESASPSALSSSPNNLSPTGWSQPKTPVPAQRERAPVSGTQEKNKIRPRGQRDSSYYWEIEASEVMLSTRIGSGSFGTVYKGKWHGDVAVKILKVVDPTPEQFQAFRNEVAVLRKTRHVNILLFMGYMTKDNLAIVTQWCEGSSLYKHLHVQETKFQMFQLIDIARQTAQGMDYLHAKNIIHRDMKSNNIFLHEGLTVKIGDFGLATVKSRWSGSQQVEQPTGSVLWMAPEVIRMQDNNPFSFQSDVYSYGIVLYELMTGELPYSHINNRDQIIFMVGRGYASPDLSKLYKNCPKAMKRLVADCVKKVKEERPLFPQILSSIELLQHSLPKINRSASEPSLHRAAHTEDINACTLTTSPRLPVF
Chain of Hepatocyte growth factor receptor (Homo sapiens) (P08581 whole entry): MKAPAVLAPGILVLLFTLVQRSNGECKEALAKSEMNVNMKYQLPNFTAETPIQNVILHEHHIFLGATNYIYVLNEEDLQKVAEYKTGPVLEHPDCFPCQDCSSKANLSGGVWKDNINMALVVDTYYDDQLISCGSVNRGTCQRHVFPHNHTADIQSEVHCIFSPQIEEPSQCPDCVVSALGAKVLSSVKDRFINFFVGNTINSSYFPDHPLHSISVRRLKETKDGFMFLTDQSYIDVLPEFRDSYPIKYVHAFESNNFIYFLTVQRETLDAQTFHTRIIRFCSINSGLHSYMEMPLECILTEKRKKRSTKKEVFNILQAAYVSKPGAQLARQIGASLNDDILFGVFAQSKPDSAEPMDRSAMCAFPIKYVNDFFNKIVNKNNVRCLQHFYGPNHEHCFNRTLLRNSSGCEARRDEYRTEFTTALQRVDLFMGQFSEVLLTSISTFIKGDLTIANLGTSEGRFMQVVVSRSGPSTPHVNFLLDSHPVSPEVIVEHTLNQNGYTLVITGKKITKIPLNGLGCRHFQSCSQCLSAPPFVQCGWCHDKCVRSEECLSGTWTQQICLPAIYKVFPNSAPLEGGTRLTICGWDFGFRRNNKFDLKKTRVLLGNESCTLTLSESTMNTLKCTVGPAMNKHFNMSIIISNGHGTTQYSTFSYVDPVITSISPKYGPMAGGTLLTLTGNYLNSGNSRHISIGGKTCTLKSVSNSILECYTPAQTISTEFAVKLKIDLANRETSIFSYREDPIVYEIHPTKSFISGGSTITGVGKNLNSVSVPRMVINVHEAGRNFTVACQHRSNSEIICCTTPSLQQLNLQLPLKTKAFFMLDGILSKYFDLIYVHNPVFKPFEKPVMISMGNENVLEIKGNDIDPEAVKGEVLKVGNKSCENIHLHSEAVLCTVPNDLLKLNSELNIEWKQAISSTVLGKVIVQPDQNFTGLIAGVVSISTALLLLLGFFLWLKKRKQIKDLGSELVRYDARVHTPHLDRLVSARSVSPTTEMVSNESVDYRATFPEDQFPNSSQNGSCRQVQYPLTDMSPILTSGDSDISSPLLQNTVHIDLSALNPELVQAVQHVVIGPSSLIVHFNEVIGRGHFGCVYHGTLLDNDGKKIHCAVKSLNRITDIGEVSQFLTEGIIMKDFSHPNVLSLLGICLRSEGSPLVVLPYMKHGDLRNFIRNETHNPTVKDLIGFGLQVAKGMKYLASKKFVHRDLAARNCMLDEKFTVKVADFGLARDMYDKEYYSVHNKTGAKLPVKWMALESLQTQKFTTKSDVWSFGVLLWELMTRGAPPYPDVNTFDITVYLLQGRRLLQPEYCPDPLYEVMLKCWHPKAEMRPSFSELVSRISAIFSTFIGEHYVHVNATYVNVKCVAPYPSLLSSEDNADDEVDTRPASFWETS
Chain of Tyrosine-protein kinase receptor UFO (Homo sapiens) (P30530 whole entry): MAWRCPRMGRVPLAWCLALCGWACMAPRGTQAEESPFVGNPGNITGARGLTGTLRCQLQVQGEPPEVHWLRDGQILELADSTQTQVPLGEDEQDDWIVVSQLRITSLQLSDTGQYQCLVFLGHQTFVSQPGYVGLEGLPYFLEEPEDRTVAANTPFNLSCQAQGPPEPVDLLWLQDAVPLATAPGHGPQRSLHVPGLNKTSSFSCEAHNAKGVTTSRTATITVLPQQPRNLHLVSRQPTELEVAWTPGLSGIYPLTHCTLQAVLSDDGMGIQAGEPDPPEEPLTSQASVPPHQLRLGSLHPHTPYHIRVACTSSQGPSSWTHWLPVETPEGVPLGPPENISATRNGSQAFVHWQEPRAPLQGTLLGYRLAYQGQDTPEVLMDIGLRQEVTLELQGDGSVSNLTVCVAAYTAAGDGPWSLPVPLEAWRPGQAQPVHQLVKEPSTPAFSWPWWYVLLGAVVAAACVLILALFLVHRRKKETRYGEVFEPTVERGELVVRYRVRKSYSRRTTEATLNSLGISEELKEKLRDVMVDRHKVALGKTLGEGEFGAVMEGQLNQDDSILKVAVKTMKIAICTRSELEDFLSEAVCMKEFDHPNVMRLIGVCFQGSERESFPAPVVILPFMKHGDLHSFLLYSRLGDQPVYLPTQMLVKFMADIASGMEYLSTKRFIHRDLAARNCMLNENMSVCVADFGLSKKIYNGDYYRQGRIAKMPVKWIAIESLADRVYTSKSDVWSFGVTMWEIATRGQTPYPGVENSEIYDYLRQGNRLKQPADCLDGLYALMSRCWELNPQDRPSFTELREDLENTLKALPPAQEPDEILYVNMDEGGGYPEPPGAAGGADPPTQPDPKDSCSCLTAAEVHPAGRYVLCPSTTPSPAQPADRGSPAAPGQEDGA
Chain of Tyrosine-protein kinase Fyn (Homo sapiens) (P06241 2-537 limits assumed): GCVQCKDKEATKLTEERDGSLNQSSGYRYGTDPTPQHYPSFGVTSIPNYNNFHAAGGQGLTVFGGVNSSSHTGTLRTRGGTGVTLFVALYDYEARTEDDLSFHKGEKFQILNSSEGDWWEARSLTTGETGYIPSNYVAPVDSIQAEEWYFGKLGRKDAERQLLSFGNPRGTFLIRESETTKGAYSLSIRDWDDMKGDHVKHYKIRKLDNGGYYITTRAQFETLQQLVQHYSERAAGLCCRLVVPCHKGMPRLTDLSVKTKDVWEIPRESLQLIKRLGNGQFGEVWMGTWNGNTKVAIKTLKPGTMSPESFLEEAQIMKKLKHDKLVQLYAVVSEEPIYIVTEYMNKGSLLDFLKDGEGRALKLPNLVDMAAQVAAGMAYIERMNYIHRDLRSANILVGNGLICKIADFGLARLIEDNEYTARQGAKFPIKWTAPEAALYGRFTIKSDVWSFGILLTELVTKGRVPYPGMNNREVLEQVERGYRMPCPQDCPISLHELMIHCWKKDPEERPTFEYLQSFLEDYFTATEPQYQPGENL
Chain of Glycogen synthase kinase-3 beta (Homo sapiens) (P49841 whole entry, looked up): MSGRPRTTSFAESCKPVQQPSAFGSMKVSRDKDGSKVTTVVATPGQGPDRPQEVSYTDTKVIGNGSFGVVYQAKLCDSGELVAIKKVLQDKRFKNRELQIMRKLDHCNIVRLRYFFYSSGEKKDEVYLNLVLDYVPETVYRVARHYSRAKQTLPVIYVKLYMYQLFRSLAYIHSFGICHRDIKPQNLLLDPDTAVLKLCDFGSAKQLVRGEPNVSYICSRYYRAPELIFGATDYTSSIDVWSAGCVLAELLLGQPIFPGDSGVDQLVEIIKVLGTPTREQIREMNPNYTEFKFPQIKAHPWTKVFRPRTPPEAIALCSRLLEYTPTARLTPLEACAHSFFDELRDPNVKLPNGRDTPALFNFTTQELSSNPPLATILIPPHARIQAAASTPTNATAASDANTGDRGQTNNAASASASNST

As for `COc1ccc(C(=O)Nc2sc3c(c2C(N)=O)CCCC3)cc1OC`, the inhibition (as a rule, the drop in the measured response relative to a control, in per cent) is 33% in assay [1]; -1% in assay [2]; 13% in assay [3]; -10% in [4]; -2% in assay [5]; -4% in the assay filed under Rattus norvegicus. The values for the inhibition in [6], in assay [7] and in assay [8] were 9%, 3% and -7%, respectively.
